Measured values taken from PubChem BioAssay AID504837 (Johns Hopkins Ion Channel Center, 2011).
Several values for one entry are separate records, joined by “and”; a condition that tells them apart may be missing. Equal entries are not always repeated. Activity calls are given as the source filed them.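 Rule for the calls: active = lowers KCNQ2 potassium channel current at one or more tested doses and a dose response curve can be fitted; inactive = no current drop at any dose, or no curve.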

Biological target: Potassium voltage-gated channel subfamily KQT member 2 (Rattus norvegicus) (UniProt O88943)
Assay: KCNQ2 channel current inhibitors, SAR follow-up, orthogonal assay for KCNQ2 inhibitor project, automated electrophysiology, CHO cells (AID 504837)
Details: automated patch clamp current; for current change, negative = inhibition: at 30 µM (top of the series)
Outline: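 Repeats – quadruplicate per concentration · System – KCNQ2-expressing CHO cells · Read-out basis – percent current change relative to pre-compound current · Dosing – multiple compound concentrations · Probe or stimulus – voltage step from -90 mV holding to +40 mV, 2,000 ms · Detection – automated perforated-patch clamp (amphotericin B), steady-state current at +40 mV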

Potassium voltage-gated channel subfamily KQT member 2 (Rattus norvegicus), sequence (O88943 whole entry, looked up): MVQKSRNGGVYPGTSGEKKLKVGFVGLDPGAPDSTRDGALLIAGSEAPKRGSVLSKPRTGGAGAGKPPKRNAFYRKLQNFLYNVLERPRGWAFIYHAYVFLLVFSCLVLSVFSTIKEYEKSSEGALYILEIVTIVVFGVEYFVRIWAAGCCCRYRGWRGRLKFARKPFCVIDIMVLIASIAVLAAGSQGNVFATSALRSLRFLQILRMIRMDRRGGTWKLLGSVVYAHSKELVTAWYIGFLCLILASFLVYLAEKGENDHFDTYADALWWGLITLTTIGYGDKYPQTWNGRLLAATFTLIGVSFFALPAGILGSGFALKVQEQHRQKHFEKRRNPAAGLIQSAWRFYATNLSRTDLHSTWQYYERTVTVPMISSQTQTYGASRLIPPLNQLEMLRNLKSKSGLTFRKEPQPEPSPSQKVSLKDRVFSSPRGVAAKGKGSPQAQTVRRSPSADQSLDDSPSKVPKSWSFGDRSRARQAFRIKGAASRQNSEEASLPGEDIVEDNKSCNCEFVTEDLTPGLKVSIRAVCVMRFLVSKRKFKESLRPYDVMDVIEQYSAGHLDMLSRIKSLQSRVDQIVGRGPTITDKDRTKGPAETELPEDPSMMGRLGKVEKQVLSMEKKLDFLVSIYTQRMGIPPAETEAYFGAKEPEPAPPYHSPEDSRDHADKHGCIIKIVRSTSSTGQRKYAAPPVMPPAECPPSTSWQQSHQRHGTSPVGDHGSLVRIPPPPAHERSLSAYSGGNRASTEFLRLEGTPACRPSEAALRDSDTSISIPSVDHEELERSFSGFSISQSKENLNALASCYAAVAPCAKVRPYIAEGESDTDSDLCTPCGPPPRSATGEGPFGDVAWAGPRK

Row | Structure (SMILES) | IC50 | current change, negative = inhibition
1 | O=C(NCC(c1ccco1)N1CCOCC1)C(c1ccccc1)c1ccccc1 (configuration not stated) | 1200 nM | 
2 | CCC(CC)C(=O)NCC(c1ccco1)N1CCOCC1 (configuration not stated) |  | inactive
3 | CC(C)(C)c1ccc(OCCC(=O)NCC(c2cccs2)N2CCOCC2)cc1 (configuration not stated) |  | inactive
4 | CN1CCN(C(CNC(=O)C23CC4CC(CC(C4)C2)C3)c2cccs2)CC1 (configuration not stated) |  | inactive
5 | O=C(NC[C@H](c1cccs1)N1CCOCC1)C12CC3CC(CC(C3)C1)C2 | 8480 nM | 
6 | Cc1ccc(C(CNC(=O)C2(C)CC2(Cl)Cl)N2CCOCC2)o1 (configuration not stated) |  | inactive
7 | CC(C)(C)C1CCC(C(=O)NCC(c2cccs2)N2CCOCC2)CC1 (configuration not stated) |  | inactive
8 | Cc1ccc(OCC(=O)NCC(c2cccs2)N2CCOCC2)cc1 (configuration not stated) |  | inactive
9 | CCCCC1CCC(C(=O)NC[C@@H](c2ccco2)N2CCOCC2)CC1 (some centres not stated) |  | inactive
10 | COc1ccccc1C(=O)NCC(c1cccs1)N1CCOCC1 (configuration not stated) |  | inactive
11 | O=C(NCC(c1cccs1)N1CCOCC1)C12CC3CC(CC(C3)C1)C2 (configuration not stated) | 910 nM and 440 nM | 
12 | CC(C)(C)C(=O)NCC(c1cccs1)N1CCOCC1 (configuration not stated) |  | inactive
13 | CC(C)C(=O)NCC(c1cccs1)N1CCOCC1 (configuration not stated) |  | inactive
14 | CCCCC1CCC(C(=O)NCC(c2ccco2)N2CCOCC2)CC1 (configuration not stated) |  | inactive
15 | CC(C)CC(=O)NCC(c1cccs1)N1CCOCC1 (configuration not stated) |  | inactive
16 | CC1(C(=O)NCC(c2cccs2)N2CCOCC2)CC1(Cl)Cl (configuration not stated) | 9510 nM | 
17 | CN1CCN(C(CNC(=O)CC(C)(C)C)c2cccs2)CC1 (configuration not stated) |  | inactive
18 | O=C(NCC(c1ccco1)N1CCOCC1)C1CCCCC1 (configuration not stated) |  | inactive
19 | O=C(NCC(c1cccs1)N1CCOCC1)C1CCCCC1 (configuration not stated) | 2930 nM | 
20 | O=C(NCC(c1ccco1)N1CCOCC1)C1CC1 (configuration not stated) |  | inactive
21 | O=C(CC1CCCCC1)NCC(c1cccs1)N1CCOCC1 (configuration not stated) | 1730 nM | 
22 | CC1Oc2ccccc2OC1C(=O)NCC(c1cccs1)N1CCOCC1 (configuration not stated) | 8360 nM | 
23 | O=C(NC[C@@H](c1cccs1)N1CCOCC1)C12CC3CC(CC(C3)C1)C2 | 140 nM | 
24 | O=C(NCC(c1cccs1)N1CCOCC1)C1COc2ccc(Cl)cc2C1 (configuration not stated) | 3200 nM | 
25 | Cc1ccc(OCCC(=O)NCC(c2cccs2)N2CCOCC2)cc1 (configuration not stated) | 8980 nM | inactive
26 | Cc1ccc(C(CNC(=O)C2CCC2)N2CCOCC2)o1 (configuration not stated) |  | inactive
